# Calls of active or inactive are those of the source. Unless noted, no stated cut-off is given here; in the data, active means inhibition above about 30%; inactive means the rest.
# What was measured:
# [1] = reducers of endogenous Her2 protein level, primary screen, SKBR3 breast tumor cells, AlphaScreen, ATP viability (AID 461;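 active means Her2 level under about 52% in both replicate screens, with viability over 70% of control, limit read from the data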;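 on Her2 level: lower value means less Her2 protein in the cells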;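 on viability: percent of carrier control wells set as 100% viability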); conditions: 18-24 h, measured here: SKBR3 viability, ATP luminescence, at 10 µM
# [2] = target: Receptor tyrosine-protein kinase erbB-2 (Homo sapiens) (UniProt P04626); assay: as above; conditions: 18-24 h, at 10 µM, stronger effect = lower value
# Sequence of Receptor tyrosine-protein kinase erbB-2 (Homo sapiens) (P04626 whole entry, looked up): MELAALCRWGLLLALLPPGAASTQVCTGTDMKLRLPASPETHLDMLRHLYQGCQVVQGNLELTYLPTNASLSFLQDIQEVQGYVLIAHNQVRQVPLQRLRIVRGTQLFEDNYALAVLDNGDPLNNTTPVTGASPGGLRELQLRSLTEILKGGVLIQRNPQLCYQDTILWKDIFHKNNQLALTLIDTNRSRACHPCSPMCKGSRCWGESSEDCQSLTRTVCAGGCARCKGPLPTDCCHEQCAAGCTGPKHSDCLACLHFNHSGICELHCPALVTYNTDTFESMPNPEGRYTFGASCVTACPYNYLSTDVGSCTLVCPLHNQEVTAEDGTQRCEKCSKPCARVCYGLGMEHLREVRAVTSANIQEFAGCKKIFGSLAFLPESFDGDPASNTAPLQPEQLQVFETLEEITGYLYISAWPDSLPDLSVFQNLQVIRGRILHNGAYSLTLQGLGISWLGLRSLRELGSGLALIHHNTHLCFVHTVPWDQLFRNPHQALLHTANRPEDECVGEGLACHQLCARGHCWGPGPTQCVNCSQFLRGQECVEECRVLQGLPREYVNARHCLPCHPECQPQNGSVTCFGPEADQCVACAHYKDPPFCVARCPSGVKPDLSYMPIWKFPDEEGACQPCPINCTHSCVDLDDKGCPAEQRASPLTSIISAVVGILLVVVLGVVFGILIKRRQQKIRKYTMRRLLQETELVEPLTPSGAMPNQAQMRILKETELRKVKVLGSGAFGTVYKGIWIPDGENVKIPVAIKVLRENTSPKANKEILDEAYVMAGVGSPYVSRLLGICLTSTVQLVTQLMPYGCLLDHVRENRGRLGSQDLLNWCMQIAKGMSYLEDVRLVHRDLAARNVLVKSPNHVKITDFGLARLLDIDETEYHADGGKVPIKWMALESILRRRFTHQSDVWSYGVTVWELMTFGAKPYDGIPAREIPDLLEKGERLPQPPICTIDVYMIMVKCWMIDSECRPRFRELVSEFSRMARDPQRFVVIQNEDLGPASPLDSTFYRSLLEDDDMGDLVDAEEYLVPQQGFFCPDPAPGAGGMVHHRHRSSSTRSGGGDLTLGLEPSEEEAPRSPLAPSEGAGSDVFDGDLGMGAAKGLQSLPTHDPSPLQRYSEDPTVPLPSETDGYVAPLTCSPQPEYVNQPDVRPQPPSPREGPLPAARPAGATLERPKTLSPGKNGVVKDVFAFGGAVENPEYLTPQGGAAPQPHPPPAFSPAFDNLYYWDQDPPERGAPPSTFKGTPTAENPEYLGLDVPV
# [3] = SK-BR-3 cell growth inhibitors, pilot screen, 24 h, human (AID 572;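 active means viability at or below 10% of carrier control in both of two separate runs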;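 further: compound exposure lasted between 18 and 24 h rather than exactly 24 h; 100% = carrier-treated control wells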); conditions: SK-BR-3 viability, CellTiter-Glo luminescence, at 10 µM, stronger effect = lower value
# [4] = HUVEC growth inhibition – cell-based, human, primary screen (AID 575;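 active means viability at or below 30% in both replicate assays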;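 further: 100% = median of untreated cell wells with 0.1% DMSO on each plate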); conditions: HUVEC proliferation, CellTiter-Glo luminescence, 72 h; at 10 µM; stronger effect = lower value
# Method in brief: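 Test system – primary HUVEC, no more than 12 passages · Dosing – one dose, 10 µM final, 0.1% DMSO · Times – 72 h treatment at 37 °C · Measured by – ATP-based CellTiter-Glo luminescent read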
# [5] = growth inhibitors of H69AR lung tumor, primary screen, human, duplicate replicates (AID 580;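 active means viability at or under a set limit in both replicates, limit being median viability minus 3 SD, cut at about 48% in these data, passing the limit was not always enough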;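 further: 100% = mean luminescence of untreated wells and 0% = no signal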); conditions: H69AR lung tumor cells viability, ATP luminescence, 72 h; at 10 µM; stronger effect = lower value
# [6] = reversal of MRP1-mediated doxorubicin resistance, pilot screen, H69AR cells, doxorubicin co-treatment (AID 601;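 active means viability loss from added drug above about 55%, and viability with drug at most 40%, in both replicates, limit read from the data, passing the limit was not always enough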); conditions: CellTiter-Glo, 72 h, at 10 µM; for differential viability (reversal): stronger effect = higher value
# [7] = 384-well plate pilot, post-Golgi transport modulator project, inhibition of yeast transport mutant growth (AID 636; in the data active means inhibition above about 31%); conditions: absorbance 615 nm, about 18 h, stronger effect = higher value
# [8] = growth suppression of yeast trafficking mutant, preliminary HTS, modulators of trafficking downstream of Golgi apparatus project, 1536-format plate, OD 615 nm (AID 637); conditions: yeast transport mutant growth, absorbance 615 nm, 18 h; stronger effect = higher value
# [9] = H69AR cells + 2 uM doxorubicin, measured here: viability with 2 uM doxorubicin, stronger effect = lower value
# [10] = H69AR cells, compound alone cytotoxicity
SMILES,viability [1],Her2 level [2],viability [3],viability [4],viability [5],differential viability (reversal) ([6]; H69AR cells + 2 uM doxorubicin),"viability [6, 9]","viability [6, 10]",inhibition [7],inhibition [8]
COc1cccc(C2=NOC(C(=O)Nc3ccc(C(C)=O)cc3)C2)c1 (stereo not given),96%,98.5% (inactive),96% (inactive),96.6% (inactive),100% (inactive),16.6% (inactive),83.6%,100%,-1.58% (inactive),-4.73% (inactive)
CCOC(=O)c1ccc(NC(=O)CCc2c(C)nc3ncnn3c2C)cc1,88%,95.5% (inactive),88% (inactive),107% (inactive),92.7% (inactive),-9.71% (inactive),102%,92.7%,1.37% (inactive),-5.56% (inactive)
Clc1cccc(Nc2c3c(nc4ncnn24)CCC3)c1,94.5%,82.5% (inactive),94.5% (inactive),93% (inactive),83.8% (inactive),-5.48% (inactive),89.2%,83.8%,1.82% (inactive),9.84% (inactive)
CSc1nc(N2CCOCC2)c2ccccc2n1,110%,100% (inactive),110% (inactive),93.7% (inactive),94.6% (inactive),7.67% (inactive),87%,94.6%,-2.27% (inactive),-7.87% (inactive)
O=C(Nc1ccc(F)cc1F)NC1CC(=O)N(Cc2ccccc2)C1 (stereo not given),92.5%,89.5% (inactive),92.5% (inactive),109% (inactive),95.1% (inactive),0.32% (inactive),94.8%,95.1%,1.78% (inactive),26.2% (inactive)
Cc1cc(C)n2nc3nc(N4CCCCC4)nc(-c4ccco4)c3c2n1,81.5%,81% (inactive),81.5% (inactive),79.5% (inactive),80.2% (inactive),-2.63% (inactive),82.8%,80.2%,-4.53% (inactive),-5.16% (inactive)
O=C(O)c1ccc(COc2c(F)c(F)cc(F)c2F)cc1,114%,93.5% (inactive),114% (inactive),101% (inactive),103% (inactive),0.99% (inactive),102%,103%,-5.73% (inactive),-0.79% (inactive)
COc1ccc(OC)c(C2=Nn3c(nnc3C3CCCCC3)SC2)c1,94%,104% (inactive),94% (inactive),75.4% (inactive),78.1% (inactive),0.07% (inactive),78%,78.1%,5.92% (inactive),3.06% (inactive)
CCOC(=O)C1CCCN(C/C(O)=C(\C#N)c2nc(-c3ccc(Cl)cc3)cs2)C1 (stereo not given),78.5%,101% (inactive),78.5% (inactive),71.8% (inactive),84.1% (inactive),-7.97% (inactive),92.1%,84.1%,-6.16% (inactive),-3.17% (inactive)
O=C(O)Cn1cc(C(=O)c2ccco2)c2ccccc21,95%,100% (inactive),95% (inactive),105% (inactive),85.5% (inactive),-4.73% (inactive),90.3%,85.5%,-0.52% (inactive),3.61% (inactive)
COc1cc2nc(C3CCC3)n(NC(=O)C3CCCC(OC)C3)c(=O)c2cc1OC (stereo not given),100%,110% (inactive),100% (inactive),117% (inactive),92.2% (inactive),-5.31% (inactive),97.5%,92.2%,-9.86% (inactive),-0.67% (inactive)
N#Cc1c(N)c(C(=O)c2ccccc2)n2c1CCCC2,103%,71% (inactive),103% (inactive),97.7% (inactive),93.1% (inactive),-6.13% (inactive),99.2%,93.1%,-8.92% (inactive),-0.66% (inactive)
COc1ccccc1Nc1nc(N)nc(CN2CCN(c3ccccc3F)CC2)n1,96%,120% (inactive),96% (inactive),98.9% (inactive),81.3% (inactive),-8.69% (inactive),90%,81.3%,1.71% (inactive),11.5% (inactive)
c1cnc2c(SCc3ccc(-c4nnco4)cc3)cccc2c1,98.5%,101% (inactive),98.5% (inactive),80.7% (inactive),97.2% (inactive),12.1% (inactive),85.2%,97.2%,-2.03% (inactive),-12.4% (inactive)
